Assay results: ChEMBL document CHEMBL1629608, “Variations in amino acid composition of antisense peptide-phosphorodiamidate morpholino oligomer affect potency against Escherichia coli in vitro and in vivo” (Antimicrob Agents Chemother, 2009)
≈ marks a conversion by molar mass, not a printed value. Calls of active or inactive are those of the source. The calls are words filed in the database; no cut-off is given here.

Legend:
[1] = Toxicity in Escherichia coli K-12 W3110 infected ip dosed mouse; assay type: organism-based; conditions: in vivo
In short: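 E. coli K-12 W3110 was grown in LB broth for the inoculum and injected intraperitoneally into groups of 3–7 mice. Conjugates were given ip at 15 min and 12 h postinfection (10–300 μg per dose), with water or scrambled-sequence conjugate as controls. Blood drawn at 2, 6, 12, 24 and 48 h was diluted and plated on LB for CFU counts. Survival was followed by Kaplan-Meier, and log CFU was compared by ANOVA with Tukey-Kramer.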

[2] = tested on: Rattus norvegicus; test: Toxicity in rat at 150 mg/kg, ip; conditions: in vivo
[3] = tested on: Escherichia coli; test: Antibacterial activity against Escherichia coli K-12 W3110 by microdilution method; assay type: functional; conditions: K-12 substr. W3110
[4] = tested on: Mus musculus; test: Toxicity in Escherichia coli K-12 W3110 infected mouse at 15 mg/kg, ip; assay type: organism-based; design: dose 15 mg/kg, route intraperitoneal; conditions: in vivo
In short: (§1)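 Mice in groups of 3–7 were infected intraperitoneally with E. coli W3110 from an LB culture. They were treated ip at 15 min and 12 h postinfection with 10, 30, 100 or 300 μg per dose; 300 μg is noted as ~15 mg/kg. Controls were water or scrambled-sequence PPMO. Survival was followed to 48 h and analysed by the Kaplan-Meier method.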

[5] = Therapeutic index, ratio of LD50 for Escherichia coli K-12 W3110 infected mouse to ED50 for Escherichia coli K-12 W3110; conditions: read-out: Ratio LD50/ED50
[6] = tested on: Escherichia coli; test: Antibacterial activity against Escherichia coli K-12 W3110 infected in mouse assessed as reduction of bacterial level in blood at 300 ug, ip administered 15 mins and 12 hrs postinfection measured after 6 hrs post dose relative to control; assay type: functional, K-12 substr. W3110
In short: (§2)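 Mice in groups of 3–7 were infected intraperitoneally with E. coli W3110 from an LB culture. They were dosed ip with 10–300 μg per dose at 15 min and 12 h postinfection. Controls were water or scrambled-sequence PPMO. Blood was taken at 2, 6, 12, 24 and 48 h, diluted and plated on LB for CFU/ml. Log CFU was compared by one-way ANOVA with Tukey-Kramer; mean ± SD.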

[7] = tested on: Escherichia coli; test: Antibacterial activity against Escherichia coli K-12 W3110 infected in mouse assessed as reduction of bacterial level in blood at 100 ug, ip administered 15 mins and 12 hrs postinfection measured after 2 hrs post dose relative to control; assay type: functional, organism-based; conditions: K-12 substr. W3110; in short: as §2
[8] = tested on: Escherichia coli; test: Antibacterial activity against Escherichia coli K-12 W3110 infected in mouse assessed as reduction of bacterial level in blood at 10 to 30 ug, ip administered 15 mins and 12 hrs postinfection measured after 2 hrs post dose relative to control; assay type: functional, organism-based; conditions: K-12 substr. W3110; in short: as §2
[9] = tested on: Escherichia coli; test: Antibacterial activity against Escherichia coli K-12 W3110 infected in mouse assessed as reduction of bacterial level in blood at 300 ug, ip administered 15 mins and 12 hrs postinfection measured after 12 hrs post dose relative to control; assay type: functional, K-12 substr. W3110; in short: as §2
[10] = tested on: Escherichia coli; test: Antibacterial activity against Escherichia coli K-12 W3110 infected in mouse assessed as reduction of bacterial level in blood at 300 ug, ip administered 15 mins and 12 hrs postinfection measured after 2 hrs post dose relative to control; assay type: functional, K-12 substr. W3110; in short: as §2
[11] = tested on: Escherichia coli; test: Antibacterial activity against Escherichia coli K-12 W3110 infected in ip dosed mouse assessed as reduction of bacterial level in blood administered 15 mins and 12 hrs postinfection; assay type: functional; conditions: K-12 substr. W3110, Blood; in short: as §2
[12] = tested on: Escherichia coli; test: Antibacterial activity against Escherichia coli K-12 W3110 infected in mouse assessed as increase of mouse survival at 30 to 300 ug, ip administered 15 mins and 12 hrs postinfection; assay type: functional, organism-based; conditions: K-12 substr. W3110; in short: as §1
[13] = tested on: Escherichia coli; test: Antibacterial activity against Escherichia coli K-12 W3110 infected in mouse assessed as increase of mouse survival at 10 ug, ip administered 15 mins and 12 hrs postinfection; assay type: functional, organism-based; conditions: K-12 substr. W3110, filed as antagonist; in short: as §1
[14] = tested on: Escherichia coli; test: Antibacterial activity against Escherichia coli K-12 W3110 infected in mouse assessed as reduction of bacterial level in blood at 100 ug, ip administered 15 mins and 12 hrs postinfection measured after 12 hrs post dose relative to control; assay type: functional, K-12 substr. W3110; in short: as §2
[15] = tested on: Escherichia coli; test: Antibacterial activity against Escherichia coli K-12 W3110 infected in mouse assessed as reduction of bacterial level in blood at 30 ug, ip administered 15 mins and 12 hrs postinfection measured after 2 hrs post dose relative to control; assay type: functional, K-12 substr. W3110; design: scale not given: the % may be the effect or the level left; in short: as §2

| Compound | LD50 [1] | Activity [2] | MIC [3] | Activity [4] | selectivity ratio [5] | log10cfu [6] | Activity [7] | Activity [8] | log10cfu [9] | log10cfu [10] | ED50 [11] | Activity [12] | Activity [13] | log10cfu [14] | Activity [15] |
| --- | --- | --- | --- | --- | --- | --- | --- | --- | --- | --- | --- | --- | --- | --- | --- |
| Cc1cn([C@H]2CNC[C@@H](COP(=O)(N(C)C)N3C[C@@H](COP(=O)(N(C)C)N4C[C@@H](COP(=O)(N(C)C)N5C[C@@H](COP(=O)(N(C)C)N6C[C@@H](COP(=O)(N(C)C)N7C[C@@H](COP(=O)(N(C)C)N8C[C@@H](COP(=O)(N(C)C)N9C[C@@H](COP(=O)(N(C)C)N%10C[C@@H](COP(=O)(N(C)C)N%11C[C@@H](COP(=O)(N(C)C)N%12C[C@@H](COP(=O)(N(C)C)N%13CCN(C(=O)CCNC(=O)CCCCCNC(=O)[C@H](CCCNC(=N)N)NC(=O)[C@H](Cc%14ccccc%14)NC(=O)[C@H](CCCNC(=N)N)NC(=O)[C@H](CCCNC(=N)N)NC(=O)NC(=O)[C@H](Cc%14ccccc%14)NC(=O)[C@H](CCCNC(=N)N)NC(=O)[C@H](CCCNC(=N)N)NC(=O)NC(=O)[C@H](Cc%14ccccc%14)NC(=O)[C@H](CCCNC(=N)N)NC(=O)[C@H](CCCNC(=N)N)NC(=O)NC(=O)[C@H](Cc%14ccccc%14)NC(=O)[C@@H](N)CCCNC(=N)N)CC%13)O[C@@H](n%13cc(C)c(=O)[nH]c%13=O)C%12)O[C@@H](n%12ccc(N)nc%12=O)C%11)O[C@@H](n%11cc(C)c(=O)[nH]c%11=O)C%10)O[C@@H](n%10ccc(N)nc%10=O)C9)O[C@@H](n9cnc%10c(N)ncnc%109)C8)O[C@@H](n8cnc9c(=O)[nH]c(N)nc98)C7)O[C@@H](n7cnc8c(N)ncnc87)C6)O[C@@H](n6cc(C)c(=O)[nH]c6=O)C5)O[C@@H](n5cnc6c(=O)[nH]c(N)nc65)C4)O[C@@H](n4cnc5c(=O)[nH]c(N)nc54)C3)O2)c(=O)[nH]c1=O (stereo partly drawn) | 210 mg/kg | Toxic | – | – | – | – | – | – | – | – | – | – | – | – | – |
| Cc1cn([C@H]2CN(P(=O)(OC[C@@H]3CN(P(=O)(OC[C@@H]4CN(P(=O)(OC[C@@H]5CN(P(=O)(OC[C@@H]6CN(P(=O)(OC[C@@H]7CN(P(=O)(OC[C@@H]8CN(P(=O)(OC[C@@H]9CN(P(=O)(OC[C@@H]%10CNC[C@H](n%11cnc%12c(=O)[nH]c(N)nc%12%11)O%10)N(C)C)C[C@H](n%10cc(C)c(=O)[nH]c%10=O)O9)N(C)C)C[C@H](n9cnc%10c(=O)[nH]c(N)nc%109)O8)N(C)C)C[C@H](n8cnc9c(N)ncnc98)O7)N(C)C)C[C@H](n7cc(C)c(=O)[nH]c7=O)O6)N(C)C)C[C@H](n6cnc7c(N)ncnc76)O5)N(C)C)C[C@H](n5cnc6c(=O)[nH]c(N)nc65)O4)N(C)C)C[C@H](n4ccc(N)nc4=O)O3)N(C)C)C[C@@H](COP(=O)(N(C)C)N3C[C@@H](COP(=O)(N(C)C)N4C[C@@H](COP(=O)(N(C)C)N5CCN(C(=O)CCNC(=O)CCCCCNC(=O)[C@H](CCCNC(=N)N)NC(=O)[C@H](Cc6ccccc6)NC(=O)[C@H](CCCNC(=N)N)NC(=O)[C@H](CCCNC(=N)N)NC(=O)NC(=O)[C@H](Cc6ccccc6)NC(=O)[C@H](CCCNC(=N)N)NC(=O)[C@H](CCCNC(=N)N)NC(=O)NC(=O)[C@H](Cc6ccccc6)NC(=O)[C@H](CCCNC(=N)N)NC(=O)[C@H](CCCNC(=N)N)NC(=O)NC(=O)[C@H](Cc6ccccc6)NC(=O)[C@@H](N)CCCNC(=N)N)CC5)O[C@@H](n5ccc(N)nc5=O)C4)O[C@@H](n4cc(C)c(=O)[nH]c4=O)C3)O2)c(=O)[nH]c1=O (stereo partly drawn) | 300 mg/kg | – | 0.625 µM (≈ 3.71 µg/mL) | Non-toxic | 200 | 2 | Active | inactive | 2 | 2 | 1.5 mg/kg | – | – | – | – |
| Cc1cn([C@H]2CN(P(=O)(OC[C@@H]3CN(P(=O)(OC[C@@H]4CN(P(=O)(OC[C@@H]5CN(P(=O)(OC[C@@H]6CN(P(=O)(OC[C@@H]7CN(P(=O)(OC[C@@H]8CN(P(=O)(OC[C@@H]9CN(P(=O)(OC[C@@H]%10CNC[C@H](n%11cnc%12c(=O)[nH]c(N)nc%12%11)O%10)N(C)C)C[C@H](n%10cc(C)c(=O)[nH]c%10=O)O9)N(C)C)C[C@H](n9cnc%10c(=O)[nH]c(N)nc%109)O8)N(C)C)C[C@H](n8cnc9c(N)ncnc98)O7)N(C)C)C[C@H](n7cc(C)c(=O)[nH]c7=O)O6)N(C)C)C[C@H](n6cnc7c(N)ncnc76)O5)N(C)C)C[C@H](n5cnc6c(=O)[nH]c(N)nc65)O4)N(C)C)C[C@H](n4ccc(N)nc4=O)O3)N(C)C)C[C@@H](COP(=O)(N(C)C)N3C[C@@H](COP(=O)(N(C)C)N4C[C@@H](COP(=O)(N(C)C)N5CCN(C(=O)CCNC(=O)CCCCCNC(=O)[C@H](CCCNC(=N)N)NC(=O)CCCCNC(=O)[C@H](CCCNC(=N)N)NC(=O)[C@H](CCCNC(=N)N)NC(=O)CCCCNC(=O)[C@H](CCCNC(=N)N)NC(=O)[C@H](CCCNC(=N)N)NC(=O)CCCCNC(=O)[C@H](CCCNC(=N)N)NC(=O)[C@H](CCCNC(=N)N)NC(=O)CCCCNC(=O)[C@@H](N)CCCNC(=N)N)CC5)O[C@@H](n5ccc(N)nc5=O)C4)O[C@@H](n4cc(C)c(=O)[nH]c4=O)C3)O2)c(=O)[nH]c1=O (stereo partly drawn) | – | – | 1.25 µM (≈ 7.02 µg/mL) | – | – | – | – | – | 2.5 | – | – | Active | Antagonist | 2.5 | 98% |
